Tests used:
[1] = tested on: UACC-62; assay: Antiproliferative activity against human UACC-62 cells assessed as cell growth inhibition measured after 48 hrs by SRB assay; settings: UACC-62, 48 h
[2] = biological target: Serine/threonine-protein kinase B-raf (Homo sapiens, UniProt P15056, V600E); assay: Inhibition of human BRAF V600E mutant using myelin basic protein as substrate in presence of [gamma-33P]ATP incubated for 40 mins by scintillation counting method
In short: (§1)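 Radiometric kinase assay run at Reaction Biology. Kinase (5−10 mU) in 25 mM Tris pH 7.5, 0.02 mM EGTA, 10 mM magnesium acetate with 0.66 mg/mL myelin basic protein and [γ-33P]ATP at 1 μM ATP. Reaction started with Mg-ATP and run 40 min at room temperature, then stopped with 3% phosphoric acid. Spotted on P30 filtermat, washed, scintillation counted.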

[3] = biological target: Tyrosine-protein kinase ABL1 (Homo sapiens, UniProt P00519); assay: Inhibition of ABL1 (unknown origin) incubated for 1 hr by qPCR analysis
Tyrosine-protein kinase ABL1, sequence (P00519 whole entry): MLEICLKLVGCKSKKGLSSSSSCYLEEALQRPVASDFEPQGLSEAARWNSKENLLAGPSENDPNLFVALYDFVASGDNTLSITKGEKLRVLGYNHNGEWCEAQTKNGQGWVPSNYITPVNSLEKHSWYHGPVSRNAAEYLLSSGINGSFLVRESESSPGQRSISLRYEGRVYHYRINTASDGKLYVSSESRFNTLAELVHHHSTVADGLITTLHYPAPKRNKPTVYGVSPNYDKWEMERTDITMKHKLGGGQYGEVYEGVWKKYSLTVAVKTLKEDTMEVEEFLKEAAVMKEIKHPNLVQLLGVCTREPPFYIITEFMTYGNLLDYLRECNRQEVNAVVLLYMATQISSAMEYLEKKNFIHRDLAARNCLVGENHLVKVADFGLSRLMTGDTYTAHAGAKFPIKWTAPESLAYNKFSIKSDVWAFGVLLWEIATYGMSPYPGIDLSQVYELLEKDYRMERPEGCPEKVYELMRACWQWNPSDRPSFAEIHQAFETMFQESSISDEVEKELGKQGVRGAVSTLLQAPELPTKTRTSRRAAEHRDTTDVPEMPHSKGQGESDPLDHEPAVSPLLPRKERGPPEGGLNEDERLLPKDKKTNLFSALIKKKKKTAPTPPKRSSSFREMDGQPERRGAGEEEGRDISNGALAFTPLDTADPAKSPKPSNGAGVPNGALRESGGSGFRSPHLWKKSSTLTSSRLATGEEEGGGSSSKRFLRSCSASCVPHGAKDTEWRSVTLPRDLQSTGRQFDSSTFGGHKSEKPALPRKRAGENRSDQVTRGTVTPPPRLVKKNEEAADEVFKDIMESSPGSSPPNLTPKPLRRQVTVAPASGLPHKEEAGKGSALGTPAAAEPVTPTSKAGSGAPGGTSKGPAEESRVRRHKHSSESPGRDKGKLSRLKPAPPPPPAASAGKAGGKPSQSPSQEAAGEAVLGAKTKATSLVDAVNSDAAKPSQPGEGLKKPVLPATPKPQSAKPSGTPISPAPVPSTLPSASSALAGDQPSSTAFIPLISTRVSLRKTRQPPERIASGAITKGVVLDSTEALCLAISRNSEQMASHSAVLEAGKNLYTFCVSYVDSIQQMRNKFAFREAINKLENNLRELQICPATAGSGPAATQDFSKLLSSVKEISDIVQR

[4] = tested on: Panel colon (Carcinoma cell lines); assay: Antiproliferative activity against human Panel colon (Carcinoma cell lines) assessed as cell growth inhibition measured after 48 hrs by SRB assay
[5] = tested on: Panel melanoma (Carcinoma cell lines); assay: Antiproliferative activity against human Panel melanoma (Carcinoma cell lines) assessed as cell growth inhibition measured after 48 hrs by SRB assay
[6] = tested on: Panel ovarian (Carcinoma cell lines); assay: Antiproliferative activity against human Panel ovarian (Carcinoma cell lines) assessed as cell growth inhibition measured after 48 hrs by SRB assay
[7] = biological target: Serine/threonine-protein kinase B-raf (Homo sapiens, UniProt P15056); assay: Inhibition of human wild type BRAF using myelin basic protein as substrate in presence of [gamma-33P]ATP incubated for 40 mins by scintillation counting method; in short: as §1
Serine/threonine-protein kinase B-raf (Homo sapiens, UniProt P15056), sequence (P15056 whole entry): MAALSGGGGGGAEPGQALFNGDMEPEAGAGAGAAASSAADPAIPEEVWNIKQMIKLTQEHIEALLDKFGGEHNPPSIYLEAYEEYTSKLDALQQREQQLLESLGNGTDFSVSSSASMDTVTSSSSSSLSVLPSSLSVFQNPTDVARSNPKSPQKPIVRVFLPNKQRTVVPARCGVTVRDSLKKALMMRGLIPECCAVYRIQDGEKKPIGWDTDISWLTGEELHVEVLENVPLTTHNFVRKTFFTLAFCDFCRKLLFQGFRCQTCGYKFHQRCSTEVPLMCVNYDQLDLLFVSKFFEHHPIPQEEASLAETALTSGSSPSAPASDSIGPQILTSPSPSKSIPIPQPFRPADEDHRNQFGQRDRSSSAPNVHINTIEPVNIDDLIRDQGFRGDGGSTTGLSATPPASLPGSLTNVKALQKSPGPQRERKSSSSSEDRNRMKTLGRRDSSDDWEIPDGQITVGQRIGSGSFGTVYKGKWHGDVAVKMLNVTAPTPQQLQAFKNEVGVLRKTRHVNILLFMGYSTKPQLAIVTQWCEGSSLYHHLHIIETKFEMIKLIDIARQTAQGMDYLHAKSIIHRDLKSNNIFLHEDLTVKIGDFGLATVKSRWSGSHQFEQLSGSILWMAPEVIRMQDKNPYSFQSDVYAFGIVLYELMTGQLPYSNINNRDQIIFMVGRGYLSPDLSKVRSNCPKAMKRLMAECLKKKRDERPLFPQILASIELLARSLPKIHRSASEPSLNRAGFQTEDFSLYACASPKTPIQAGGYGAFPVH

[8] = tested on: SK-MEL-2; assay: Antiproliferative activity against human SK-MEL-2 cells assessed as cell growth inhibition measured after 48 hrs by SRB assay; settings: SK-MEL-2, 48 h
[9] = biological target: RAF proto-oncogene serine/threonine-protein kinase (Homo sapiens, UniProt P04049); assay: Inhibition of human wild type CRAF using myelin basic protein as substrate in presence of [gamma-33P]ATP incubated for 40 mins by scintillation counting method
RAF proto-oncogene serine/threonine-protein kinase, sequence (P04049 whole entry): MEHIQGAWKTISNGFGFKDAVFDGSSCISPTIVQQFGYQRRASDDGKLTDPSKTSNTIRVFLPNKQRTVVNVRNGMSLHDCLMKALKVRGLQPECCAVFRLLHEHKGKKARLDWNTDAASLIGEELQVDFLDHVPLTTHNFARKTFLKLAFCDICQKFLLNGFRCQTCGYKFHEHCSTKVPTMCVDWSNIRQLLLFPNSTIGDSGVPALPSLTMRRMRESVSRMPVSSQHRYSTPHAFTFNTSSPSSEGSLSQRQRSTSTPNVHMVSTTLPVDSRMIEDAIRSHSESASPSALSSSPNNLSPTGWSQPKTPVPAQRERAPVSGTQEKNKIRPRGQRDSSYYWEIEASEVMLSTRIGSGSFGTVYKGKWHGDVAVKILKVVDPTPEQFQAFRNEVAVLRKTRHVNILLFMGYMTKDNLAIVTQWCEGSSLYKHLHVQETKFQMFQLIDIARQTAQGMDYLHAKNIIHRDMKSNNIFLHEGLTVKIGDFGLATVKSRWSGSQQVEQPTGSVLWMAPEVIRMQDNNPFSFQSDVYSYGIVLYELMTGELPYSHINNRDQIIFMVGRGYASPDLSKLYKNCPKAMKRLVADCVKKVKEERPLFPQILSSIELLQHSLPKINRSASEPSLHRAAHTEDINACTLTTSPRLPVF

[10] = tested on: Panel CNS (Carcinoma cell lines); assay: Antiproliferative activity against human Panel CNS (Carcinoma cell lines) assessed as cell growth inhibition measured after 48 hrs by SRB assay
[11] = tested on: Panel CNS (Carcinoma cell lines); assay: cells; settings: Homo sapiens, 48 h, read-out: INH
[12] = tested on: Panel prostate (Carcinoma cell lines); assay: Antiproliferative activity against human Panel prostate (Carcinoma cell lines) assessed as cell growth inhibition measured after 48 hrs by SRB assay
[13] = tested on: SK-MEL-2; assay: Antiproliferative activity against human SK-MEL-2 cells assessed as total growth inhibition measured after 48 hrs by SRB assay; settings: SK-MEL-2, 48 h
[14] = biological target: Mitogen-activated protein kinase 8 (Homo sapiens, UniProt P45983); assay: Inhibition of MAPK8 (unknown origin) incubated for 1 hr by qPCR analysis
Mitogen-activated protein kinase 8, sequence (P45983 whole entry): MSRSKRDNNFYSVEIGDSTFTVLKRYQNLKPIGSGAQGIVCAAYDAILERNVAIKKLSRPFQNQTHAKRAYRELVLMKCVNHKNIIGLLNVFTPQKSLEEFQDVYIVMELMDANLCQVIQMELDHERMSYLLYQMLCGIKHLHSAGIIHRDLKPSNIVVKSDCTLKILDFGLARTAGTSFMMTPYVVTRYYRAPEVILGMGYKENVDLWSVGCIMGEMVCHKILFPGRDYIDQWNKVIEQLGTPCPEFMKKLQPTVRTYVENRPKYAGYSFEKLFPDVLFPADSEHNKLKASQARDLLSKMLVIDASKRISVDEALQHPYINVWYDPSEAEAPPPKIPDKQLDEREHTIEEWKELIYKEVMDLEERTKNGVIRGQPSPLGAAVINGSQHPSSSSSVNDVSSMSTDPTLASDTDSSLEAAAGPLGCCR
In short: (§2)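 Competition binding assay. Kinases were either T7-phage-tagged (grown in an E. coli BL21-derived host) or expressed in HEK-293 cells and DNA-tagged. […] Bound kinase was eluted with non-biotinylated ligand and quantified by qPCR.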

[15] = biological target: Mitogen-activated protein kinase 11 (Homo sapiens, UniProt Q15759); assay: Inhibition of MAPK11 (unknown origin) incubated for 1 hr by qPCR analysis; in short: as §2
Mitogen-activated protein kinase 11, sequence (Q15759 whole entry): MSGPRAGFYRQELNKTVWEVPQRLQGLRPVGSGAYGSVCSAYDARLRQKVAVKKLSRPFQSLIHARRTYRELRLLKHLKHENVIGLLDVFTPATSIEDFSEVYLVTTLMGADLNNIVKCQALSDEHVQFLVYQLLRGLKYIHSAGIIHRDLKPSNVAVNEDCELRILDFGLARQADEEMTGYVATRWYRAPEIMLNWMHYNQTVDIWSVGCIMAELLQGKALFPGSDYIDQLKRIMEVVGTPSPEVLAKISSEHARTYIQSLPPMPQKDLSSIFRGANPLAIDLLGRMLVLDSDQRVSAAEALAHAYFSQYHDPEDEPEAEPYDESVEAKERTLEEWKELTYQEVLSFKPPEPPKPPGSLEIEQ

[16] = tested on: Panel ovarian (Carcinoma cell lines); assay: cells; settings: Homo sapiens, 48 h, read-out: INH
[17] = tested on: UACC-62; assay: Antiproliferative activity against human UACC-62 cells assessed as total growth inhibition measured after 48 hrs by SRB assay; settings: UACC-62, 48 h
[18] = tested on: UACC-257; assay: Antiproliferative activity against human UACC-257 cells assessed as cell growth inhibition measured after 48 hrs by SRB assay; settings: UACC-257, 48 h
[19] = tested on: M14; assay: Antiproliferative activity against human M14 cells assessed as cell growth inhibition measured after 48 hrs by SRB assay; settings: M14, 48 h
[20] = tested on: M14; assay: Antiproliferative activity against human M14 cells assessed as total growth inhibition measured after 48 hrs by SRB assay; settings: M14, 48 h
[21] = tested on: NSCLC; assay: Antiproliferative activity against human NSCLC cell line assessed as cell growth inhibition measured after 48 hrs by SRB assay
[22] = biological target: T1, Receptor-type tyrosine-protein kinase FLT3 (Homo sapiens, UniProt P36888); assay: Inhibition of FLT3 (unknown origin) incubated for 1 hr by qPCR analysis; in short: as §2
T1 sequence (P36888 whole entry): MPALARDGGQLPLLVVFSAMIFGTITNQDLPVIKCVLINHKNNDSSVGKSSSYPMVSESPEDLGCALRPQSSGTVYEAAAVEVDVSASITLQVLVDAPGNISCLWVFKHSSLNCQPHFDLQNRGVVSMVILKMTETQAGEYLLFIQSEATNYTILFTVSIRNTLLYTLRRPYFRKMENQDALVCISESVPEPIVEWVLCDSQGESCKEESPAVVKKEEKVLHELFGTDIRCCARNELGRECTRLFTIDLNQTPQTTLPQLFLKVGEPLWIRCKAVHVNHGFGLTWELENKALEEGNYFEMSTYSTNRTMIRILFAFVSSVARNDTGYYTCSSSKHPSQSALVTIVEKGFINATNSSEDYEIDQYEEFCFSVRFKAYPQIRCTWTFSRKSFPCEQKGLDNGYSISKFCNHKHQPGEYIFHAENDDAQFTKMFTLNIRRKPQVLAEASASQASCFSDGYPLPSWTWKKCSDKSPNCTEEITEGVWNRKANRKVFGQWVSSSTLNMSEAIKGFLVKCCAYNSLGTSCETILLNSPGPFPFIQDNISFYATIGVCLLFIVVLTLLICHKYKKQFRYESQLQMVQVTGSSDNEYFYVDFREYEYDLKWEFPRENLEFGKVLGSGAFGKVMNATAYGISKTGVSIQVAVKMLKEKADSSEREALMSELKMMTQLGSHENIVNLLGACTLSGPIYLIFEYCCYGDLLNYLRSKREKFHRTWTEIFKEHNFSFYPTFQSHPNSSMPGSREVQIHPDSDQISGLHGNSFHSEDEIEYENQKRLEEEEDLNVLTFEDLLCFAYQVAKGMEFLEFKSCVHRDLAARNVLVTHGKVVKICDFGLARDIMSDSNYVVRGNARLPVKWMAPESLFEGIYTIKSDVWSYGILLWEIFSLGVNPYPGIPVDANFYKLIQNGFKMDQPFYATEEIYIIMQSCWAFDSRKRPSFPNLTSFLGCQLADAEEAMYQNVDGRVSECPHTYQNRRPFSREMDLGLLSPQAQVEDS

[23] = tested on: SK-MEL-5; assay: Antiproliferative activity against human SK-MEL-5 cells assessed as cell growth inhibition measured after 48 hrs by SRB assay; settings: SK-MEL-5, 48 h
[24] = biological target: Serine/threonine-protein kinase/endoribonuclease IRE1 (Homo sapiens, UniProt O75460); assay: Inhibition of ERN1 (unknown origin) incubated for 1 hr by qPCR analysis; in short: as §2
Serine/threonine-protein kinase/endoribonuclease IRE1, sequence (O75460 whole entry): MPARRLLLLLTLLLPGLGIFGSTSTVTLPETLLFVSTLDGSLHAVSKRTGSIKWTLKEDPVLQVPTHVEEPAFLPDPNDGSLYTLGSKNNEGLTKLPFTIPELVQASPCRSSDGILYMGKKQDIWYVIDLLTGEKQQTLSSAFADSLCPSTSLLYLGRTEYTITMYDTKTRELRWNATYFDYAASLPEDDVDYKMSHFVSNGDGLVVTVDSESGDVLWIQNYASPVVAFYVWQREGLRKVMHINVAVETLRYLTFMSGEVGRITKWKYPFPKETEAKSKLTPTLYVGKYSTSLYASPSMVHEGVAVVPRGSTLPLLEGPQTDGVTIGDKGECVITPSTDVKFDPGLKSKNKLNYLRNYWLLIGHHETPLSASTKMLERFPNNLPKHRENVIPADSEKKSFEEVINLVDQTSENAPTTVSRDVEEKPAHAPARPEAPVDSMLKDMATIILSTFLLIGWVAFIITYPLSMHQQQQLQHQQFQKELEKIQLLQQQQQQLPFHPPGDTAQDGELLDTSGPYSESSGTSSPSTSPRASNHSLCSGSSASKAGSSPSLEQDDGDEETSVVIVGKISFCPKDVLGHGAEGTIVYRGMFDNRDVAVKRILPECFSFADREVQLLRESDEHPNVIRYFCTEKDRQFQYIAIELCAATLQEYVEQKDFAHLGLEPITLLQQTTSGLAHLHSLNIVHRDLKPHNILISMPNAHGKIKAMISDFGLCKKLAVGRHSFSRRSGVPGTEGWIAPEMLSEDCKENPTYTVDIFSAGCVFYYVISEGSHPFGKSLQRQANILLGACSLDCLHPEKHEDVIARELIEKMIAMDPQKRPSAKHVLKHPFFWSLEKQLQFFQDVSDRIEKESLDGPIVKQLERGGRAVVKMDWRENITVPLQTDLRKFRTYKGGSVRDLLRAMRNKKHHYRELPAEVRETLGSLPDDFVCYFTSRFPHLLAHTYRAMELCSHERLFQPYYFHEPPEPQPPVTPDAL

[25] = tested on: MDA-MB-435; assay: Antiproliferative activity against human MDA-MB-435 cells assessed as cell growth inhibition measured after 48 hrs by SRB assay; settings: MDA-MB-435, 48 h

Serine/threonine-protein kinase B-raf (Homo sapiens, UniProt P15056, V600E), sequence (P15056 2-766 V600E limits assumed): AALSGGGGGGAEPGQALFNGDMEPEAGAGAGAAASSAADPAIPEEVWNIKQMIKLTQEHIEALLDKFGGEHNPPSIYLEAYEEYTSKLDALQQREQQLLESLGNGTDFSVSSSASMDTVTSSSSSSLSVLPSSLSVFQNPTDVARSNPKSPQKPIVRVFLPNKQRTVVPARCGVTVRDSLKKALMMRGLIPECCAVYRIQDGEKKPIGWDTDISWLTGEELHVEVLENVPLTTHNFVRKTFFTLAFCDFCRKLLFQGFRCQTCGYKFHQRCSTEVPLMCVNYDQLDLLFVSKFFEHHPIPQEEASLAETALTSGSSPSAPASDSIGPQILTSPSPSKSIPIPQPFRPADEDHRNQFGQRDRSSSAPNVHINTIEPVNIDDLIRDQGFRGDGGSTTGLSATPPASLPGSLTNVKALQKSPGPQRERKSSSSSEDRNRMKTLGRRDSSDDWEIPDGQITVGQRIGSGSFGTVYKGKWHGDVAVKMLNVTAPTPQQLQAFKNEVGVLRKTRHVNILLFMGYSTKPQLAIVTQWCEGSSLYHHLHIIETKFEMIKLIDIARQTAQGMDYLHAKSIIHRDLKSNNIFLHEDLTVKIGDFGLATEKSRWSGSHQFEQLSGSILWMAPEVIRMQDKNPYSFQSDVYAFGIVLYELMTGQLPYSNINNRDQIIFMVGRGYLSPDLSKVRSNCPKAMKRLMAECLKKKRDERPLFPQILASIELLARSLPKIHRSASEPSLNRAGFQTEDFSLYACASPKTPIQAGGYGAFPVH

## O=S(=O)(NCCCNc1nccc(-c2c(-c3cccc(O)c3)nc3sccn23)n1)c1cccc(F)c1
[1]
  IC50: 0.75 µM
[2]
  IC50: 0.00098 µM
[3]
  IC50: 13.6 µM
[4]
  IC50: 3.02 µM
[5]
  IC50: 2.03 µM
[6]
  IC50: 2.97 µM
[7]
  IC50: 0.0042 µM
[8]
  IC50: 2.32 µM
[9]
  IC50: 0.005 µM
[10]
  IC50: 3.19 µM
[11]
  inhibition at 10 µM: 83.1%
[12]
  IC50: 2.38 µM
[13]
  TGI: 6.57 µM
[14]
  IC50: 1.87 µM
[15]
  IC50: 0.98 µM
[16]
  inhibition at 10 µM: 75%
[17]
  TGI: 2.73 µM
[18]
  IC50: 2.85 µM
[19]
  IC50: 2.54 µM
[20]
  TGI: 10.2 µM
[21]
  IC50: 2.55 µM
[22]
  IC50: 1.48 µM
[23]
  IC50: 1.06 µM
[24]
  IC50: 10.2 µM
[25]
  IC50: 2 µM
